{"data": "Published values from different studies", "target": "RAC-gamma serine/threonine-protein kinase (AKT3, Homo sapiens, UniProt Q9Y243)", "note": "Each line is one published result; the experiments were not run side by side."}
{"SMILES": "CSc1cccnc1N1CCN(Cc2nc3ccccc3[nH]2)CC1", "observed": "cell-free assay", "method": "competition with immobilised ligand", "concentration": "1 µM", "measurement": "remaining binding", "result": "92%"}
{"SMILES": "CCN(CC)CCNC(=O)c1c(C)[nH]c(/C=C2\\C(=O)Nc3ccc(F)cc32)c1C", "observed": "cell-free assay", "concentration": "0.5 µM", "measurement": "remaining signal", "result": "71.7%"}
{"SMILES": "CC(C)(C)c1nc2c(s1)c1nc(N)ncc1c1ccc(NS(=O)(=O)c3c(F)cccc3F)c(F)c12", "observed": "enzyme activity", "action": "inhibitor", "method": "radiometric", "concentration": "1 µM", "measurement": "remaining activity", "result": "89%"}
{"SMILES": "CO[C@@H](C)c1c(Nc2ccc([C@H](N(C)C(=O)C3CCS(=O)(=O)CC3)C(F)(F)F)cc2)cnc2cc(Cl)nn12", "observed": "cell-free assay", "method": "competition with immobilised ligand", "concentration": "1 µM", "measurement": "remaining binding", "result": "100%"}
{"SMILES": "Cc1ccc(C(=O)NCc2ccsc2)cc1C#Cc1cn(C(C)C)c2ncnc(N)c12", "observed": "enzyme activity", "action": "inhibitor", "concentration": "1 µM", "measurement": "activity vs control", "result": "79%"}
{"SMILES": "CCCOc1ccc(OC)c(F)c1C(=O)c1ccc(C(=O)N[C@@H]2CNC[C@H]2NC(=O)c2ccc3[nH]ncc3c2)cc1", "observed": "enzyme activity", "action": "inhibitor", "concentration": "50 nM", "measurement": "remaining activity", "result": "97%"}
{"SMILES": "O=C1NC(=O)c2cc(Nc3ccc(F)cc3)c(Nc3ccc(F)cc3)cc21", "observed": "cell-free assay", "concentration": "0.5 µM", "measurement": "remaining signal", "result": "100%"}
{"SMILES": "CC(C)(O)[C@H]1CC[C@H](Nc2ccc3ncc(-c4cccc(C(F)(F)F)c4)n3n2)CC1", "observed": "enzyme activity", "action": "inhibitor", "concentration": "1 µM", "measurement": "remaining activity", "result": "96.5%"}
{"SMILES": "COc1cc(Cl)c(C(=O)N[C@@H](CN[C@H]2CC[C@@H](N)CC2)Cc2ccc(C#N)cc2)cc1-c1ccc(CN[C@H](C)c2ccc(C)cc2)o1", "observed": "enzyme activity", "action": "inhibitor", "concentration": "1 µM", "measurement": "remaining activity", "result": "97%"}
{"SMILES": "CCN(CC)c1ccc(C2=NNC(=O)CC2C)cc1[N+](=O)[O-] (stereo not shown)", "observed": "enzyme activity", "action": "inhibitor", "concentration": "10 µM", "measurement": "remaining activity", "result": "91%"}
{"SMILES": "Cn1c2c(c3ccc(Cl)c(Cl)c31)C(C#N)C1(CCOCC1)NC2=O (stereo not shown)", "observed": "thermal stability", "method": "DSF", "concentration": "10 µM", "measurement": "ΔTm", "result": "-0.1 °C"}
{"SMILES": "CN(C)c1ncnc(-c2ccc3nc(Nc4cc(CN5CCN(C(=O)CC(F)(F)F)CC5)ccn4)[nH]c3c2)c1Cl", "observed": "cell-free assay", "method": "competition with immobilised ligand", "concentration": "1 µM", "measurement": "remaining binding", "result": "96%"}
{"SMILES": "Cn1c2c(Cl)c(Cl)ccc2c2cc[nH]c(=O)c21", "observed": "thermal stability", "method": "DSF", "concentration": "10 µM", "measurement": "ΔTm", "result": "0 °C"}
{"SMILES": "O=c1nc(-c2ccccn2)sc2ccccc12", "observed": "binding", "method": "competition with immobilised ligand", "concentration": "1 µM", "measurement": "remaining binding", "result": "100%"}
{"SMILES": "Cn1c2c(c3ccc(Cl)c(Cl)c31)C(C#N)C1(CCNCC1)NC2=O (racemic)", "observed": "thermal stability", "method": "DSF", "concentration": "10 µM", "measurement": "ΔTm", "result": "-0.1 °C"}
{"SMILES": "Cc1c(NC(=O)c2cc(C(N)=O)nc3cc(F)ccc23)c(C(F)(F)F)nn1Cc1ccc(C#N)cc1", "observed": "cell-free assay", "method": "competition with immobilised ligand", "concentration": "1 µM", "measurement": "remaining binding", "result": "81%"}
